Columns and labels:
[1] = target: T1, Protein-glutamine gamma-glutamyltransferase K (Homo sapiens) (UniProt P22735); assay: Inhibition of human transglutaminase 1 using ((benzyloxy)carbonyl)-L-glutaminyl-L-serine peptide substrate assessed as Kinh/Ki ratio by GDH coupled assay
T1 sequence (whole entry): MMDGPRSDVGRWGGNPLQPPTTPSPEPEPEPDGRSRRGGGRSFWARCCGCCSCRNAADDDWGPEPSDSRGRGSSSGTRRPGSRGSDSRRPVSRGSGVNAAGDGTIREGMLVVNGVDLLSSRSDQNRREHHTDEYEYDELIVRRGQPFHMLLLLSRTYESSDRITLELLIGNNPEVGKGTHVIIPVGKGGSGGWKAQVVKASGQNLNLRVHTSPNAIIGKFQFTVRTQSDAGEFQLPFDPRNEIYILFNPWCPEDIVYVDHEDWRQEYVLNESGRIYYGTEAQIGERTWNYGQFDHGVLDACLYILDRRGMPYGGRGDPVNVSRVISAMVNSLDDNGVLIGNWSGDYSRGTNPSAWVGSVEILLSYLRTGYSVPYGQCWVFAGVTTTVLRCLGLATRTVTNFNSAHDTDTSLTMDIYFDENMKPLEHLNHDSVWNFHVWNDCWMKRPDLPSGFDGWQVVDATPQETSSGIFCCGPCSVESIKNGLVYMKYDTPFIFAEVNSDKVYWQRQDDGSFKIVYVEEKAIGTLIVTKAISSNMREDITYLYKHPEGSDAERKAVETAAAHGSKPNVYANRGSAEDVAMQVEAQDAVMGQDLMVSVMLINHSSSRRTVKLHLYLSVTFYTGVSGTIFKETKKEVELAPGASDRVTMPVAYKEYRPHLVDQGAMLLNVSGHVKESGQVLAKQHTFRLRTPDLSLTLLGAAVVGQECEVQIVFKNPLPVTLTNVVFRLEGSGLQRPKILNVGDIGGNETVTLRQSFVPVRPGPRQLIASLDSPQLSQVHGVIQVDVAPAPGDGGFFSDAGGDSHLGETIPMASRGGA
Procedure, shortened: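 Recombinant His-tagged human TG1 from E. coli Rosetta 2 pLysS, final ~0.37 μM, in 200 mM MOPS pH 7.2, 5 mM CaCl2, 10 mM α-ketoglutarate, 300 μM NADH, 36 U/mL GDH. Z-Gln-Ser at 20/40 mM. Inhibitors typically at 100/33.3/11.1/3.7 μM (1% DMSO), added after ≥5 min enzyme pre-equilibration. NADH loss read at 340 nm; progress curves fitted to exponential decay, kinh/Ki from irreversible model.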

[2] = target: T2, Protein-glutamine gamma-glutamyltransferase (Homo sapiens) (UniProt P21980); assay: Inhibition of human transglutaminase 2 using ((benzyloxy)carbony l)-L-glutaminylglycine peptide substrate assessed as Kinh/Ki ratio by GDH coupled assay
T2 sequence (whole entry): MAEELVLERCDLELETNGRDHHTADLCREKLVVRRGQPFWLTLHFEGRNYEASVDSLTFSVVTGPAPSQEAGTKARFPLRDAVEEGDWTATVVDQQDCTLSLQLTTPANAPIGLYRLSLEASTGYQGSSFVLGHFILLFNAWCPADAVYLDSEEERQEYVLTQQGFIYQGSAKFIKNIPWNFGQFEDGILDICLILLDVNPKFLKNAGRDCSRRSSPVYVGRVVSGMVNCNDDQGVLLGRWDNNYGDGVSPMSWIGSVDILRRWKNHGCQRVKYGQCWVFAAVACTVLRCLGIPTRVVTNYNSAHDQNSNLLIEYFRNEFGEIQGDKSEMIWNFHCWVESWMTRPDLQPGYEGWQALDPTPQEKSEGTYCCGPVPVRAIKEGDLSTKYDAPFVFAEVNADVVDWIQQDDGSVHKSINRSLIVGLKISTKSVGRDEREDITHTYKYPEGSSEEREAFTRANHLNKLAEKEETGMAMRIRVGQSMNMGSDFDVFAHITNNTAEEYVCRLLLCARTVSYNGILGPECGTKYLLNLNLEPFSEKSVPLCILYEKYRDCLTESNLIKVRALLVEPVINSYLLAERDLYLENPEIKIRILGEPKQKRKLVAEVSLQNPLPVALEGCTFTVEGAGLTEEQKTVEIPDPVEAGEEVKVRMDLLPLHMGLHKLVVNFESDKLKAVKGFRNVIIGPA
Procedure, shortened: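 Human TG2 (V224G variant) or codon-optimized murine TG2, E. coli-expressed, final ~0.34 and 0.22 μM respectively. Buffer: 200 mM MOPS pH 7.2, 5 mM CaCl2, 10 mM α-ketoglutarate, 300 μM NADH, 36 U/mL bovine GDH. Z-Gln-Gly at 10/20 mM. Inhibitors typically at 100/33.3/11.1/3.7 μM, 1% DMSO, added after ≥5 min pre-equilibration. A340 progress curves fitted to exponential decay; kinh/Ki from irreversible inhibition model.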

[3] = Half life in CD-1 mouse at 50 mg/kg, po; format: ADME, organism-based; parameters: dose 50 mg/kg, route oral; conditions: in vivo
Procedure, shortened: (§1)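 Male CD-1 mice (6−8 weeks, cohorts of five) fasted ~6 h, then gavaged (10 μL/g) with inhibitor mixtures at 50 mg/kg each compound. Vehicle: 25 mg/mL per compound in 1 M HCl/10% Tween-80/25% ethanol, diluted 5-fold into 0.94% methylcellulose in 250 mM trisodium citrate. Blood sampled at 5, 20 (saphenous) and 60 min (cardiac). Plasma quantified by LC-MS (ESI-QTOF) against standard curves.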

[4] = Plasma concentration in CD-1 mouse at 50 mg/kg, po after 5 mins; format: ADME, organism-based; parameters: dose 50 mg/kg, route oral; procedure, shortened: as §1
[5] = Plasma concentration in CD-1 mouse at 50 mg/kg, po after 20 mins; format: ADME, organism-based; parameters: dose 50 mg/kg, route oral; procedure, shortened: as §1

Row | Ratio [1] | Ratio [2] | half-life [3] | concentration at 5 min [4] | concentration at 20 min [5] | SMILES
1 | 31.3 | 56.4 | 15 min | – | – | O=C(N[C@@H]1C[C@@H](C(=O)NC[C@@H]2CC(Br)=NO2)N(C(=O)OCc2cnc3ccccc3c2)C1)c1ccc(O)cc1
2 | 20 | 108 | 15 min | – | – | O=C(N[C@@H]1C[C@@H](C(=O)NC[C@@H]2CC(Br)=NO2)N(C(=O)OCc2cnc3ccccc3c2)C1)c1cccnc1
3 | 66.3 | 48.6 | 15 min | – | – | O=C(NC[C@@H]1CC(Br)=NO1)[C@@H]1C[C@@H](c2ccccc2)CN1C(=O)OCc1cnc2ccccc2c1
4 | 5.8 | 13.8 | 15 min | – | – | O=C(NC[C@@H]1CC(Br)=NO1)[C@@H]1C[C@@H](OCc2ccccc2)CN1C(=O)OCc1cnc2ccccc2c1
5 | 4.8 | 12.5 | 15 min | – | – | O=C(NC[C@@H]1CC(Br)=NO1)[C@@H]1C[C@@H](O)CN1C(=O)OCc1cnc2ccccc2c1
6 | 6 | 13.4 | 15 min | 2900 ng/mL | 2100 ng/mL | O=C(NC[C@@H]1CC(Br)=NO1)[C@@H]1C[C@H](F)CN1C(=O)OCc1cnc2ccccc2c1
7 | 90.7 | 91.1 | 15 min | – | – | O=C(NC[C@@H]1CC(Br)=NO1)[C@@H]1C[C@@H](c2ccc(O)cc2)CN1C(=O)OCc1cnc2ccccc2c1
8 | 13.2 | 16.9 | 15 min | 2100 ng/mL | 1200 ng/mL | O=C(NC[C@@H]1CC(Br)=NO1)[C@@H]1CCCN1C(=O)OCc1cnc2ccccc2c1
